In ChEMBL document CHEMBL1833943, “Synthesis and structure-activity relationships of varied ether linker analogues of the antitubercular drug (6S)-2-nitro-6-{[4-(trifluoromethoxy)benzyl]oxy}-6,7-dihydro-5h-imidazo[2,1-b][1,3]oxazine (PA-824)” (J Med Chem, 2011):
≈ marks a conversion by molar mass, not a printed value.

Legend:
[1] = test system: Mycobacterium tuberculosis; experiment: Antituberculosis activity against Mycobacterium tuberculosis H37Rv infected in BALB/c mouse chronic infection model assessed as fold reduction in bacterial CFU in lungs at 100 mg/kg, po administered for 5 days a week for 3 weeks beginning on day 70 postinfection relative to OPC-67683; assay type: functional
In short: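 Chronic M. tb infection model with dosing starting ~70 days post infection, once bacteria are in a plateau phase of growth. Oral 100 mg/kg daily, 5 days/week, 3 weeks. Lung CFUs counted. Value is the fold CFU reduction for the compound relative to the fold reduction for the reference agent.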

[2] = AUC (0 to infinity) in plasma of CD1 mouse at 40 mg/kg, po; assay type: ADME, organism-based; set-up: time infinity, dose 40 mg/kg, route oral
In short: (§1)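 Mice given a single oral dose of 40 mg/kg; drug levels followed over time in plasma and lung tissue to derive half-life, Cmax and AUC for each matrix.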

[3] = test system: Mycobacterium tuberculosis; experiment: Antituberculosis activity against Mycobacterium tuberculosis H37Rv infected in BALB/c mouse acute infection model assessed as fold reduction in bacterial CFU in lungs at 100 mg/kg, po administered for 5 days a week for 3 weeks beginning on day 11 postinfection relative to PA-824; assay type: functional
In short: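 Mice with acute M. tb infection dosed orally at 100 mg/kg daily, 5 days each week, standard 3 week assay. Lung CFUs counted. Value is the fold CFU decrease for the compound divided by the fold CFU decrease for the internal reference standard run in the same experiment.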

[4] = Metabolic stability in human liver microsomes at 1 uM measured as compound remaining after 1 hr by LC/MS/MS analysis; assay type: ADME, Microsome; settings: read-out: Stability
[5] = Metabolic stability in CD1 mouse liver microsomes at 1 uM measured as compound remaining after 1 hr by LC/MS/MS analysis; assay type: ADME, Microsome; settings: read-out: Stability
[6] = Half life in plasma of CD1 mouse at 40 mg/kg, po; assay type: ADME, organism-based; set-up: dose 40 mg/kg, route oral
[7] = Cmax in lung of CD1 mouse at 40 mg/kg, po; assay type: ADME, organism-based; set-up: dose 40 mg/kg, route oral; in short: as §1
[8] = Ratio of AUC (0 to infinity) in lung of CD1 mouse to AUC (0 to infinity) in plasma of CD1 mouse at 40 mg/kg, po; assay type: ADME, organism-based; set-up: dose 40 mg/kg, route oral; settings: read-out: Ratio AUC
[9] = Cmax in plasma of CD1 mouse at 40 mg/kg, po; assay type: ADME, organism-based; set-up: dose 40 mg/kg, route oral; in short: as §1
[10] = test system: Mycobacterium tuberculosis; experiment: Antituberculosis activity against Mycobacterium tuberculosis H37Rv under aerobic conditions by microplate alamar blue assay; assay type: functional
[11] = AUC (0 to infinity) in lung of CD1 mouse at 40 mg/kg, po; assay type: ADME, organism-based; set-up: time infinity, dose 40 mg/kg, route oral; in short: as §1
[12] = test system: Mycobacterium tuberculosis; experiment: Antituberculosis activity against Mycobacterium tuberculosis H37Rv under anaerobic conditions by fluorescence based low-oxygen-recovery assay; assay type: functional
[13] = Aqueous solubility of the compound in water at pH 7 by HPLC analysis; assay type: physicochemical
In short: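 Solubility measured in water at pH 7 and 20 °C, quantified by HPLC.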

[14] = Stability of the compound in antimycobacterial activity assay condition assessed as parent compound level; assay type: ADME
[15] = Half life in the lung of CD1 mouse at 40 mg/kg, po; assay type: ADME, organism-based; set-up: dose 40 mg/kg, route oral; in short: as §1

Compound | fold change (FC) [1] | AUC(0-inf) [2] | fold change (FC) [3] | remaining at 1 h, 1 µM [4] | remaining at 1 h, 1 µM [5] | half-life [6] | Cmax [7] | Kp [8] | Cmax [9] | MIC [10] | AUC(0-inf) [11] | MIC [12] | solubility [13] | Stability [14] | half-life [15]
O=[N+]([O-])c1cn2c(n1)OC[C@@H](OCCCc1ccc(-c3ccc(OC(F)(F)F)cc3)cc1)C2 | 0.025 | 13300 ng·h/mL | 1.5 | 88% | 91% | 4.4 h | 10100 ng/mL | 2.2 | 990 ng/mL | 0.15 µM (≈ 0.0695 µg/mL) | 29500 ng·h/mL | 3.8 µM (≈ 1.76 µg/mL) | 1.7 µg/mL (≈ 3.67 µM) |  | 
O=[N+]([O-])c1cn2c(n1)OC[C@@H](OCCCc1ccc(-c3ccc(C(F)(F)F)cc3)cc1)C2 |  |  | 0.05 | 73% | 81% |  |  |  |  | 0.043 µM (≈ 0.0192 µg/mL) |  | > 128 µM |  |  | 
O=[N+]([O-])c1cn2c(n1)OC[C@@H](OCCOc1ccc(-c3ccc(OC(F)(F)F)cc3)cc1)C2 |  |  | 1.4 | 90% | 70% |  |  |  |  | 0.055 µM (≈ 0.0256 µg/mL) |  | 1.6 µM (≈ 0.745 µg/mL) | 0.68 µg/mL (≈ 1.46 µM) |  | 
O=[N+]([O-])c1cn2c(n1)OC[C@@H](OCCOc1ccc(-c3ccc(OC(F)(F)F)cc3)cn1)C2 |  |  |  |  |  |  |  |  |  | 0.04 µM (≈ 0.0187 µg/mL) |  | 2.5 µM (≈ 1.17 µg/mL) | 0.79 µg/mL (≈ 1.69 µM) | < 50% | 
O=[N+]([O-])c1cn2c(n1)OC[C@@H](OCCOc1ncc(-c3ccc(OC(F)(F)F)cc3)cn1)C2 |  |  |  |  |  |  |  |  |  | 0.13 µM (≈ 0.0608 µg/mL) |  | 2.1 µM (≈ 0.981 µg/mL) | 21 µg/mL (≈ 44.9 µM) |  | 
O=[N+]([O-])c1cn2c(n1)OC[C@@H](OC/C=C/c1ccc(-c3ccc(OC(F)(F)F)cc3)cc1)C2 |  |  | 2 | 100% | 95% |  |  |  |  |  |  | > 128 µM | 0.5 µg/mL (≈ 1.08 µM) |  | 
O=[N+]([O-])c1cn2c(n1)OC[C@@H](OCC#Cc1ccc(-c3ccc(OC(F)(F)F)cc3)cc1)C2 | 1.6 | 10000 ng·h/mL | 89 | 93% | 85% | 7.5 h | 760 ng/mL | 1.4 | 570 ng/mL |  | 13600 ng·h/mL |  | 0.07 µg/mL (≈ 0.152 µM) |  | 12.3 h
O=[N+]([O-])c1cn2c(n1)OC[C@@H](OCC#Cc1ccc(-c3ccc(C(F)(F)F)nc3)cc1)C2 |  |  | 0.01 | 82% | 90% |  |  |  |  | 0.15 µM (≈ 0.0667 µg/mL) |  | 1.2 µM (≈ 0.533 µg/mL) |  |  | 
O=[N+]([O-])c1cn2c(n1)OC[C@@H](OCC#Cc1cccc(-c3ccc(OC(F)(F)F)cc3)c1)C2 |  | 35800 ng·h/mL | 6.4 | 94% | 89% | 14.7 h | 12900 ng/mL | 7.2 | 1660 ng/mL | 0.11 µM (≈ 0.0505 µg/mL) | 257000 ng·h/mL | 1.3 µM (≈ 0.597 µg/mL) | 0.27 µg/mL (≈ 0.588 µM) |  | 14.1 h
O=[N+]([O-])c1cn2c(n1)OC[C@@H](OCC#Cc1ccc(-c3ccc(OC(F)(F)F)cc3)cn1)C2 |  |  | 0.91 | 89% | 86% |  |  |  |  | 0.025 µM (≈ 0.0115 µg/mL) |  | 0.35 µM (≈ 0.161 µg/mL) | 0.05 µg/mL (≈ 0.109 µM) |  | 
O=[N+]([O-])c1cn2c(n1)OC[C@@H](OCCCC#Cc1ccc(-c3ccc(OC(F)(F)F)cc3)cc1)C2 |  |  |  |  |  |  |  |  |  | 0.055 µM (≈ 0.0268 µg/mL) |  | > 128 µM |  | Unstable | 
O=[N+]([O-])c1cn2c(n1)OC[C@@H](Oc1ccc(-c3ccc(OC(F)(F)F)cc3)cn1)C2 |  |  | 0.17 | 96% | 93% |  |  |  |  | 0.39 µM (≈ 0.165 µg/mL) |  | 12 µM (≈ 5.07 µg/mL) | 0.24 µg/mL (≈ 0.568 µM) |  | 
O=[N+]([O-])c1cn2c(n1)OC[C@@H](Oc1ncc(-c3ccc(OC(F)(F)F)cc3)cn1)C2 |  |  |  | 88% | 95% |  |  |  |  | 0.22 µM (≈ 0.0931 µg/mL) |  | 5.2 µM (≈ 2.2 µg/mL) | 1.7 µg/mL (≈ 4.02 µM) |  | 
O=[N+]([O-])c1cn2c(n1)OC[C@@H](OCCCC#Cc1ccc(C(F)(F)F)nc1)C2 |  |  |  |  |  |  |  |  |  | 0.12 µM (≈ 0.0476 µg/mL) |  | 9.2 µM (≈ 3.65 µg/mL) | 16 µg/mL (≈ 40.4 µM) |  | 
O=[N+]([O-])c1cn2c(n1)OC[C@@H](Oc1ccc(-c3ccc(OC(F)(F)F)cc3)cc1)C2 |  | 102000 ng·h/mL | 8.1 |  |  | 37.9 h | 15800 ng/mL | 3.4 | 1860 ng/mL | 0.09 µM (≈ 0.0379 µg/mL) | 347000 ng·h/mL | 1.1 µM (≈ 0.463 µg/mL) | 0.33 µg/mL (≈ 0.783 µM) |  | 15.3 h
O=[N+]([O-])c1cn2c(n1)OC[C@@H](Oc1cc(-c3ccc(OC(F)(F)F)cc3)ccn1)C2 |  |  |  |  |  |  |  |  |  | 5.1 µM (≈ 2.15 µg/mL) |  | 87 µM (≈ 36.7 µg/mL) | 0.13 µg/mL (≈ 0.308 µM) | < 50% | 
O=[N+]([O-])c1cn2c(n1)OC[C@@H](Oc1cc(-c3ccc(OC(F)(F)F)cc3)ncn1)C2 |  |  |  |  |  |  |  |  |  | 2.1 µM (≈ 0.889 µg/mL) |  |  | 0.88 µg/mL (≈ 2.08 µM) | < 50% | 
O=[N+]([O-])c1cn2c(n1)OC[C@@H](OCc1ccc(-c3ccc(OC(F)(F)F)cc3)cc1)C2 | 0.86 |  |  |  |  |  |  |  |  |  |  |  |  |  | 12.8 h
CC(O[C@@H]1COc2nc([N+](=O)[O-])cn2C1)c1ccc(OC(F)(F)F)cc1 (mixture of isomers) |  |  |  | 73% | 75% |  |  |  |  | 0.6 µM |  | 7.7 µM |  |  | 
